# The source made the active and inactive calls. No cut-off for these calls is given here.
# Tests used:
# Assay type in all cases: functional, organism-based
# [1] = system: Staphylococcus aureus; test: Antibacterial activity against thymidine-dependent small-colony variant Staphylococcus aureus derived from cystic fibrosis patient assessed as resistant isolates at 37 degC after 24 hrs by disk diffusion method
# Procedure, shortened: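 Disk diffusion per CLSI guidelines (fosfomycin per French CA-SFM guidelines). Thymidine-dependent SCVs cannot grow without thymidine, so they were tested on Mueller-Hinton agar with 5% defibrinated sheep blood and incubated 24 h at 37°C. Isolates scored susceptible or resistant per agent.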
# [2] = system: Staphylococcus aureus; test: Antibacterial activity against normal-colony variant Staphylococcus aureus derived from non cystic fibrosis patient assessed as resistant isolates at 37 degC after 24 hrs by disk diffusion method
# Procedure, shortened: (§1)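 Disk diffusion per CLSI guidelines (fosfomycin per French CA-SFM guidelines). NCV isolates tested on plain Mueller-Hinton agar and incubated 24 h at 37°C. Isolates scored susceptible or resistant per agent.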
# [3] = system: Staphylococcus aureus; test: Antibacterial activity against normal-colony variant Staphylococcus aureus derived from cystic fibrosis patient assessed as resistant isolates at 37 degC after 24 hrs by disk diffusion method; procedure, shortened: as §1
Compound,Activity [1],Activity [2],Activity [3]
CO[C@H]1/C=C/O[C@@]2(C)Oc3c(C)c(O)c4c(O)c(c(/C=N/N5CCN(C)CC5)c(O)c4c3C2=O)NC(=O)/C(C)=C\C=C\[C@H](C)[C@H](O)[C@@H](C)[C@@H](O)[C@@H](C)[C@H](OC(C)=O)[C@@H]1C,inactive,Active,Active
GENTAMICIN,inactive,Active,Active
C[C@@H]1O[C@@H]1P(=O)(O)O,inactive,Active,Active
CC[C@H]1OC(=O)[C@H](C)[C@@H](O[C@H]2C[C@@](C)(OC)[C@@H](O)[C@H](C)O2)[C@H](C)[C@@H](O[C@@H]2O[C@H](C)C[C@H](N(C)C)[C@H]2O)[C@](C)(O)C[C@@H](C)C(=O)[C@H](C)[C@@H](O)[C@]1(C)O,inactive,Active,Active
O=C(O)c1cn(C2CC2)c2cc(N3CCNCC3)c(F)cc2c1=O,inactive,Active,Active

# Reference: ChEMBL document CHEMBL1275419, “The thymidine-dependent small-colony-variant phenotype is associated with hypermutability and antibiotic resistance in clinical Staphylococcus aureus isolates” (Antimicrob Agents Chemother, 2008)
